Tests used:
[1] = Stability of PI-103BE; assay type: in vitro ADME; details: species found after treatment with PI-103BE (9); for Fraction in culture medium: all time points
[2] = system: panel of cancer cell lines; assay: In vitro antiproliferative activity, panel of six cancer cell lines; assay type: cell-based, human; details: IC50 ratio across A549, MDA-MB-231, HeLa, 22Rv1, PC-3, SKOV-3
Summary of the method: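 Cells plated at 50,000 per well in DMEM with 5% FBS and exposed for 4 days to test compound at 6 doses. DMSO served as vehicle control and the parent inhibitor as positive control. Cells were counted on a Coulter counter. Survival ratio is treated over vehicle cell number, and IC50 is taken from dose-response curves. Run in triplicate, mean ± SD.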

[3] = Single dose pharmacokinetics in mice, intraperitoneal injection; assay type: in vivo
[4] = Single dose pharmacokinetics in mice, oral gavage; assay type: in vivo; details: single oral dose 10 mg/kg
Summary of the method: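 Female ovariectomized Nu/Nu mice, 4–6 weeks old (n = 5), received a single 10 mg/kg dose by gavage in 5% DMSO/40% PEG 400/55% saline. Orbital-sinus blood was drawn at 0.5, 1, 3, 8 and 24 h, with one sampling per group, into EDTA. Plasma was separated at 4 °C and frozen at −80 °C. Drug and metabolites were quantified by C18 UHPLC–MS (formic acid water/acetonitrile gradient).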

[5] = system: human breast adenocarcinoma MDA-MB-231; assay: In vitro antiproliferative assay; assay type: cell-based; details: Fig. 5
Summary of the method: (§1)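 Cells seeded at 50,000 per well in DMEM with 5% FBS. Exposed for 4 days to test compound at 6 concentrations, with DMSO vehicle and a reference compound as positive control. Cell numbers counted on a Coulter counter. Survival ratio is treated over vehicle cell number. IC50 taken from dose-response curves. Run in triplicate, mean ± SD.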

[6] = system: human cervical cancer HeLa; assay: In vitro antiproliferative assay; assay type: cell-based; details: Fig. 5
Summary of the method: as §1

[7] = system: human lung carcinoma A549; assay: In vitro antiproliferative assay; assay type: cell-based; details: Fig. 5
Summary of the method: as §1

[8] = system: human prostate carcinoma 22Rv1; assay: In vitro antiproliferative assay; assay type: cell-based; details: Fig. 5
Summary of the method: as §1

Fraction of total drug content in cell culture media ([1]; 0.5 h) [%] | Fraction of total drug content in cell culture media ([1]; 1 h) [%] | Concentration in cell culture media ([1]; 3 h) [nM] | Fraction of total drug content in cell culture media ([1]; 3 h) [%] | Concentration in cell culture media ([1]; 8 h) [nM] | Fraction of total drug content in cell culture media ([1]; 8 h) [%] | Concentration in cell culture media ([1]; 24 h) [nM] | Fraction of total drug content in cell culture media ([1]; 24 h) [%] | PI-103BE in plasma ([3]; 10 mg/kg IP of labelled compound, analyte PI-103BE) | Fraction in culture medium [1] [%] | Oral bioavailability [4] | Peak plasma concentration of PI-103, times lower than after i.p. PI-103BE ([3]; 10 mg/kg IP, 7-treated vs PI-103BE-treated) [times] | SMILES | Times less potent than PI-103 (7) [2] | Antiproliferative activity [5] | Antiproliferative activity [6] | Antiproliferative activity [7] | Antiproliferative activity [8]
1.61 | 0.32 | 0 | 0 | 0 | 0 | 0 | 0 | no PI-103BE was detected in plasma | – | – | – | CC1(C)OB(c2cccc(-c3nc(N4CCOCC4)c4oc5ncccc5c4n3)c2)OC1(C)C [PI-103BE (9), 4-Morpholino-2-(3-(4,4,5,5-tetramethyl-1,3,2-dioxaborolan-2-yl)phenyl)pyrido[3′,2′:4,5] furo[3,2-d]pyrimidine] | 3 ~ 24 times | – | – | – | –
2.02 | 2.52 | – | 3.30 | – | 3.27 | – | 3.81 | – | < 4 | no oral bioavailability | 10 | Oc1cccc(-c2nc(N3CCOCC3)c3oc4ncccc4c3n2)c1 [PI-103 (7), 3-(4-Morpholinopyrido[3′,2′:4,5]furo[3,2-d]pyrimidin-2-yl)phenol, reference compound] | – | – | – | – | –
97.95 | – | – | 96.70 | – | 96.73 | – | 96.19 | – | > 95 | – | – | OB(O)c1cccc(-c2nc(N3CCOCC3)c3oc4ncccc4c3n2)c1 [PI-103BA (10), (3-(4-Morpholinopyrido[3′,2′:4,5]furo[3,2-d]pyrimidin-2-yl)phenyl)boronic acid] | – | dose dependent antiproliferative activities | dose dependent antiproliferative activities | dose dependent antiproliferative activities | dose dependent antiproliferative activities

From article PMC8570090 (Bioorganic & medicinal chemistry letters, 2020)
